Results on five compounds are retold here after ChEMBL document CHEMBL2010799, “Hypoglycemic diterpenoids from Tinospora crispa” (2012).

The source made the active and inactive calls. No cut-off for these calls is given here.

In one test the test system is MIN6. The experiment in a line: Induction of insulin secretion in mouse MIN6 cells. Type of test: functional, cell-based.
Test [1] in a line: Blockade of ATP-sensitive K+ channels.
For test [2], the system named is Mus musculus. The experiment in a line: Antidiabetic activity in STZ-induced ICR mouse T1DM model assessed as reduction in plasma glucose level at 5 mg/kg, ip after 60 mins. Type of test: functional, organism-based. On the set-up: dose 5 mg/kg. The procedure, abridged: (§1)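 ICR mice (normal, STZ-induced T1DM, or diet-induced T2DM) received a single ip injection in 2% DMSO/normal saline vehicle. Orbital plexus blood was drawn under pentobarbital anesthesia before and 60 min after injection. Plasma glucose was read with a glucose kit and analyzer and expressed as percent decrease, (Gi − Gt)/Gi × 100%. Seven animals per group, mean ± SEM.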

In test [3] the test system is Mus musculus. The experiment in a line: Antidiabetic activity in normal ICR mouse assessed as reduction in plasma glucose level at 5 mg/kg, ip after 60 mins. The test is classed as functional, organism-based. Details: dose 5 mg/kg. The essentials: as §1
The subject of test [4] is Mus musculus. The experiment in a line: Antidiabetic activity in normal ICR mouse assessed as reduction in plasma glucose level at 5 mg/kg, ip after 60 mins relative to metformin at 200 mg/kg, ip. Type of test: functional.
The subject of test [5] is Mus musculus. The experiment in a line: Antidiabetic activity in STZ-induced ICR mouse T1DM model assessed as reduction in plasma glucose level at 5 mg/kg, ip after 60 mins relative to metformin at 200 mg/kg, ip. The test is classed as functional.
The test system of test [6] is Mus musculus. The experiment in a line: Antidiabetic activity in normal ICR mouse assessed as increase in plasma insulin level at 1 mg/kg, ip after 60 mins by ELISA (reference value: 60.3 +/- 3.7 pmol/L). To be noted: route intraperitoneal. Type of test: functional. (In general: ELISA stands for enzyme-linked immunosorbent assay.)
Test [7] deals with Mus musculus. The experiment in a line: Antidiabetic activity in diet-induced ICR mouse T2DM model assessed as increase in plasma insulin level at 5 mg/kg, ip after 60 mins by ELISA (reference value: 112.1 +/- 6.3 pmol/L). The test is classed as functional. To be noted: route intraperitoneal.
Test [8] relates to Mus musculus. The experiment in a line: Antidiabetic activity in normal ICR mouse assessed as increase in plasma insulin level at 3 mg/kg, ip after 60 mins by ELISA (reference value: 52 +/- 3.7 pmol/L). The test is classed as functional. The conditions noted are these: route intraperitoneal.
Test [9] has as its system Mus musculus. The experiment in a line: Antidiabetic activity in STZ-induced ICR mouse T1DM model assessed as increase in plasma insulin level at 0.1 mg/kg, ip after 60 mins by ELISA (reference value: 15.2 +/- 0.8 pmol/L). Type of test: functional. The conditions noted are these: route intraperitoneal.
The subject of test [10] is Mus musculus. The experiment in a line: Antidiabetic activity in STZ-induced ICR mouse T1DM model assessed as increase in plasma insulin level at 3 mg/kg, ip after 60 mins by ELISA (reference value: 13.8 +/- 1.6 pmol/L). Type of test: functional. To be noted: route intraperitoneal.
Test [11] concerns Mus musculus. The experiment in a line: Antidiabetic activity in diet-induced ICR mouse T2DM model assessed as reduction in plasma glucose level after 30 mins post glucose challenge by ip glucose tolerance test (reference value: 406 +/- 9 mg/dL). The test is classed as functional.
Test [12] deals with Mus musculus. The experiment in a line: Antidiabetic activity in normal ICR mouse assessed as increase in plasma insulin level at 0.1 mg/kg, ip after 60 mins by ELISA (reference value: 54 +/- 3.4 pmol/L). Type of test: functional. To be noted: route intraperitoneal.
Test [13] has as its system Mus musculus. The experiment in a line: Antidiabetic activity in diet-induced ICR mouse T2DM model assessed as increase in plasma insulin level at 1 mg/kg, ip after 60 mins by ELISA (reference value: 111.6 +/- 2.7 pmol/L). Type of test: functional. To be noted: route intraperitoneal.
Test [14] concerns Mus musculus. The experiment in a line: Antidiabetic activity in ip dosed STZ-induced ICR mouse T1DM model assessed as reduction in plasma glucose level after 60 mins. Type of test: functional, organism-based. The essentials: as §1
In test [15] the test system is Mus musculus. The experiment in a line: Antidiabetic activity in diet-induced ICR mouse T2DM model assessed as increase in plasma insulin level at 3 mg/kg, ip after 60 mins by ELISA (reference value: 112.1 +/- 3.2 pmol/L). Type of test: functional. The conditions noted are these: route intraperitoneal.
In test [16] the test system is Mus musculus. The experiment in a line: Antidiabetic activity in normal ICR mouse assessed as increase in plasma insulin level at 0.5 mg/kg, ip after 60 mins by ELISA (reference value: 53.1 +/- 3.3 pmol/L). Type of test: functional. To be noted: route intraperitoneal.
The test system of test [17] is Mus musculus. The experiment in a line: Antidiabetic activity in normal ICR mouse assessed as increase in plasma insulin level at 5 mg/kg, ip after 60 mins by ELISA (reference value: 57.6 +/- 2.4 pmol/L). Type of test: functional. The conditions noted are these: route intraperitoneal.
In test [18] the test system is Mus musculus. The experiment in a line: Antidiabetic activity in diet-induced ICR mouse T2DM model assessed as increase in plasma insulin level at 0.5 mg/kg, ip after 60 mins by ELISA (reference value: 120.8 +/- 4.3 pmol/L). The test is classed as functional. To be noted: route intraperitoneal.
Test [19] concerns Mus musculus. The experiment in a line: Antidiabetic activity in normal ICR mouse assessed as reduction in plasma glucose level after 30 mins post glucose challenge by ip glucose tolerance test (reference value: 346 +/- 15 mg/dL). Type of test: functional.
Test [20] has as its system Mus musculus. The experiment in a line: Antidiabetic activity in STZ-induced ICR mouse T1DM model assessed as increase in plasma insulin level at 0.5 mg/kg, ip after 60 mins by ELISA (reference value: 16.2 +/- 0.7 pmol/L). The test is classed as functional. To be noted: route intraperitoneal.
The subject of test [21] is Mus musculus. The experiment in a line: Antidiabetic activity in ip dosed normal ICR mouse assessed as reduction in plasma glucose level after 60 mins. Type of test: functional, organism-based. The procedure, abridged:
as §1

Test [22] deals with Mus musculus. The experiment in a line: Antidiabetic activity in ip dosed diet-induced ICR mouse T2DM model assessed as reduction in plasma glucose level after 60 mins. The test is classed as functional, organism-based. The procedure, abridged:
as §1

Test [23] concerns Mus musculus. The experiment in a line: Antidiabetic activity in diet-induced ICR mouse T2DM model assessed as increase in plasma insulin level at 0.1 mg/kg, ip after 60 mins by ELISA (reference value: 111.8 +/- 5.2 pmol/L). Type of test: functional. The conditions noted are these: route intraperitoneal.
For test [24], the system named is Mus musculus. The experiment in a line: Antidiabetic activity in diet-induced ICR mouse T2DM model assessed as reduction in plasma glucose level after 60 to 150 mins post glucose challenge by ip glucose tolerance test. The test is classed as functional, organism-based.
Test [25] deals with Mus musculus. The experiment in a line: Antidiabetic activity in normal ICR mouse assessed as reduction in plasma glucose level after 60 to 150 mins post glucose challenge by ip glucose tolerance test. Type of test: functional, organism-based.
For test [26], the system named is Mus musculus. The experiment in a line: Antidiabetic activity in STZ-induced ICR mouse T1DM model assessed as decrease in phosphoenolpyruvate carboxykinase level in liver at 5 mg/kg administered bid for 7 days by Western blotting analysis. Details: dose 5 mg/kg. Type of test: functional, organism-based. The essentials: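 Male ICR mice with STZ-induced T1DM (fasting glucose >350 mg/dL, used 4 weeks after STZ) were dosed ip at 5.0 mg/kg twice daily for 7 days. Liver homogenates (60 µg) were run on 8% SDS-PAGE and Western blotted with PEPCK antibody (1:1000), with ECL detection. PEPCK (70 kDa) and β-actin (43 kDa) were quantified by densitometry; n = 3.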

Test [27] deals with Mus musculus. The experiment in a line: Antidiabetic activity in STZ-induced ICR mouse T1DM model assessed as increase in plasma insulin level at 5 mg/kg, ip after 60 mins by ELISA (reference value: 14.7 +/- 0.4 pmol/L). The test is classed as functional. The conditions noted are these: route intraperitoneal.
For test [28], the system named is Mus musculus. The experiment in a line: Antidiabetic activity in STZ-induced ICR mouse T1DM model assessed as increase in plasma insulin level at 1 mg/kg, ip after 60 mins by ELISA (reference value: 15.7 +/- 1.0 pmol/L). The test is classed as functional. To be noted: route intraperitoneal.
Test [29] deals with Mus musculus. The experiment in a line: Antidiabetic activity in normal ICR mouse assessed as reduction in plasma glucose level at 5 mg/kg, ip after 60 mins (reference value: 102 +/- 3.7 mg/dL). The test is classed as functional. The conditions noted are these: route intraperitoneal. The procedure, abridged: as §1
Test [30] deals with Mus musculus. The experiment in a line: Antidiabetic activity in diet-induced ICR mouse T2DM model assessed as increase in plasma insulin level at 5 mg/kg, ip after 60 mins by ELISA (reference value: 123.5 +/- 10.2 pmol/L). Type of test: functional. The conditions noted are these: route intraperitoneal.
Test [31] deals with Mus musculus. The experiment in a line: Antidiabetic activity in diet-induced ICR mouse T2DM model assessed as reduction in plasma glucose level at 5 mg/kg, ip after 60 mins (reference value: 170 +/- 2.8 mg/dL). The test is classed as functional. The conditions noted are these: route intraperitoneal. The essentials: as §1
Test [32] has as its system Mus musculus. The experiment in a line: Antidiabetic activity in normal ICR mouse assessed as increase in plasma insulin level at 5 mg/kg, ip after 60 mins by ELISA (reference value: 52.5 +/- 4.6 pmol/L). Type of test: functional. To be noted: route intraperitoneal.
The test system of test [33] is Mus musculus. The experiment in a line: Antidiabetic activity in STZ-induced ICR mouse T1DM model assessed as increase in plasma insulin level at 200 mg/kg, ip after 60 mins by ELISA (reference value: 13.5 +/- 1.1 pmol/L). Type of test: functional. The conditions noted are these: route intraperitoneal.
The test system of test [34] is Mus musculus. The experiment in a line: Antidiabetic activity in STZ-induced ICR mouse T1DM model assessed as reduction in plasma glucose level at 200 mg/kg, ip after 60 mins. Details: dose 200 mg/kg. The test is classed as functional, organism-based. The essentials: as §1
Test [35] relates to Mus musculus. The experiment in a line: Antidiabetic activity in normal ICR mouse assessed as reduction in plasma glucose level at 200 mg/kg, ip after 60 mins. The test is classed as functional, organism-based. On the set-up: dose 200 mg/kg. The procedure, abridged:
as §1

Take `COC(=O)C1=C[C@H](O)C[C@H]2[C@]3(C)C[C@@H](c4ccoc4)OC(=O)[C@H]3C[C@H](O[C@@H]3O[C@H](CO)[C@@H](O)[C@H](O)[C@H]3O)[C@@]12C`: the outcome (in the test with MIN6; in test [1]; with Mus musculus [2]; in the test with Mus musculus [3]) was inactive.
Turning to `C[C@@]12C[C@@H](c3ccoc3)OC(=O)[C@@H]1C[C@@H]1OC(=O)[C@@]3(O)[C@@H](O[C@@H]4O[C@H](CO)[C@@H](O)[C@H](O)[C@H]4O)CC[C@@H]2[C@@]13C` [BORAPETOSIDE A], the outcome (with MIN6; in test [1]) was inactive. Also, the “fold change (FC)” value in the test on Mus musculus [4] and in the test on Mus musculus [5] was 2 throughout. In addition, the outcome with Mus musculus [2] and in the test with Mus musculus [3] was Active.
With `COC(=O)C1=CCC[C@H]2[C@]3(C)C[C@@H](c4ccoc4)OC(=O)[C@@H]3C[C@@H](O[C@@H]3O[C@H](CO)[C@@H](O)[C@H](O)[C@H]3O)[C@@]12C` [BORAPETOSIDE C], the Activity was found to be 63 pmol/L in the test with Mus musculus [6]; 257.6 pmol/L in the test on Mus musculus [7]; 142.6 pmol/L in the test on Mus musculus [8]; 16.3 pmol/L in the test on Mus musculus [9]; 14.8 pmol/L in the test with Mus musculus [10]; 343 mg/dL with Mus musculus [11]. Moreover, the Activity was 71.5 pmol/L in the test with Mus musculus [12]; 173 pmol/L with Mus musculus [13]; “Dose-dependent effect” in the test on Mus musculus [14]; 253.9 pmol/L with Mus musculus [15]; 70.7 pmol/L with Mus musculus [16]; 149.6 pmol/L with Mus musculus [17]. The Activity was 170.8 pmol/L in the test on Mus musculus [18]; 293 mg/dL with Mus musculus [19]; 15.7 pmol/L with Mus musculus [20]; “Dose-dependent effect” in the test with Mus musculus [21]; “Dose-dependent effect” with Mus musculus [22]; 111.3 pmol/L with Mus musculus [23]. Besides, the Activity is given as 14.3 pmol/L with Mus musculus [27] and 15.9 pmol/L in the test with Mus musculus [28]. Also, the outcome (in the test on MIN6; in [1]) was inactive. Also, the result in the test on Mus musculus [2], in the test with Mus musculus [3], with Mus musculus [24], with Mus musculus [25] and with Mus musculus [26] was Active.
For the compound `COc1ccc(Cl)cc1C(=O)NCCc1ccc(S(=O)(=O)NC(=O)NC2CCCCC2)cc1` [GLYBURIDE], the Activity with Mus musculus [29] amounted to 84 mg/dL; with Mus musculus [30], 208.8 pmol/L; with Mus musculus [31], 108 mg/dL; in the test with Mus musculus [32] it was 145.8 pmol/L.
Regarding `CN(C)C(=N)NC(=N)N` [METFORMIN], the Activity in the test with Mus musculus [33] turned out to be 15.1 pmol/L. The result with Mus musculus [34] and in the test with Mus musculus [35] was Active.
